Only some compounds are listed: those with a hit (about 2% of all), similar ones and a draw of the others.
HIF act: HIF pathway transcriptional activators, primary screen, cell-based, U2OS HRE-luciferase, luminescence; U2OS HRE-luciferase reporter; normalized: DMSO 0%, desferrioxamine 100%; AID 1910, 2009; hit rate 0.32% among 300,000; activation, % at 7.5 µM (by protocol);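 active means mean activation of at least 10% of the iron chelator positive control signal, with at least half of replicates also reaching 10%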
LMP1 NFkB inh: EBV LMP1-driven NF-kappaB luciferase reporter inhibitors, primary screen, cell-based, luminescence, single point; LMP1-induced NF-kappaB luciferase reporter cells; inhibition, % at 12.5 µM; hit rate 0.69% among 350,000; AID 504558, 2011; in the data active means inhibition above about 41%;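 further: 0% = neutral control wells and 100% = reference inhibitor control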
NR2E3 ag-1: inhibitors of NR2E3-RetCOR corepressor binding, primary screen, NR2E3 agonist project, biochemical, TR-FRET, GST-NR2E3, biotin-RetCOR. Photoreceptor-specific nuclear receptor (Homo sapiens), Q9Y5X4. 1536-well. inhibition of corepressor binding, % at 4.78 µM. hit rate 0.12% among 320,000. AID 2300, 2010;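 active means percent inhibition above the cutoff of mean plus 3 SD of all tested compounds, set per screening campaign, cut at about 20% in these data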;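 further: 0% = DMSO wells and 100% = biotin wells as full block of FRET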
Target sequence (Q9Y5X4 whole entry, looked up): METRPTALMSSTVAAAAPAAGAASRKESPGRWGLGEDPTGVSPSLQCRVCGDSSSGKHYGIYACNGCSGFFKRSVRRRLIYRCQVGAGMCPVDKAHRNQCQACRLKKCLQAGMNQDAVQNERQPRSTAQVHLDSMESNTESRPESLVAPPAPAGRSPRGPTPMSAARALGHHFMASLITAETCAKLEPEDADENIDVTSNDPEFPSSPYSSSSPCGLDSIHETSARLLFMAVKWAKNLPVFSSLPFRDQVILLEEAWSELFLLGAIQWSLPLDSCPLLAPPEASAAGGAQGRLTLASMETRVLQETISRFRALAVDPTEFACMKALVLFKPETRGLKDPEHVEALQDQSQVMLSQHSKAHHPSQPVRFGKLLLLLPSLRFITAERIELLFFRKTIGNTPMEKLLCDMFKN
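System: GST-NR2E3 and biotin-RetCOR proteins; probe or stimulus: 7 nM biotin-RetCOR; doses: compound at 4.8 µM, single dose; schedule: Compound–protein incubation for 5 h at 4 °C; detection: time-resolved FRET; read-out: percent inhibition; controls: biotin wells as high control, 0.6% DMSO wells as low control; format: 1536-well plates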
TROY signal inh: inhibitors of TROY-driven NF-kB signaling, primary screen, Q293 LMP1-TROYcd cells, NF-kB luciferase, uHTS | Q293 LMP1-TROYcd NF-kB luciferase reporter, 4 h | inhibition, % at 10 µM | hit rate 0.98% among 360,000;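 active means compounds whose plate-normalised and pattern-corrected inhibition of the luciferase reporter signal at the single screening dose is 50% or more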
NR2E3 ag-2: NR2E3 agonists in two-hybrid cells, primary screen, cell-based, luminescence, CHO-S, Gal4-NCOR/VP16-NR2E3; hit rate 0.35% among 360,000; luciferase; AID 602229, 2012; inhibition of corepressor binding, % at 3.98 µM;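 active means inhibition above the mean of all tested compounds plus 3 SD, cut at about 70% in these data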;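 further: 0% = DMSO with NR2E3 transfected cells and 100% = cells lacking NR2E3 construct; higher means lower luciferase signal from less NR2E3 corepressor binding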
NR2E3 ag conf: NR2E3 agonist confirmation in cells, cell-based, luminescence, CHO-S two-hybrid; shares compounds with NR2E3 ag-2; CHO-S mammalian two-hybrid NR2E3-NCOR, luciferase luminescence; inhibition, % at 3.98 µM; hit rate 51% among 2,300;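 active means average inhibition above a cutoff equal to the mean inhibition of all tested compounds plus one SD, cut at about 70% in these data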;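 further: 0% = DMSO in NR2E3 cells and 100% = DMSO in cells lacking NR2E3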
VP16 counter: GAL4-VP16 reporter modulators, confirmation, counter-screen for NR2E3 agonist project, cell-based, luminescence, CHO-S, high throughput; shares compounds with NR2E3 ag-2; inhibition, % at 3.98 µM; CHO-S GAL4-VP16 luciferase reporter; hit rate 29% among 2,300;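 active means mean inhibition above a cutoff equal to the average over all tested compounds plus one standard deviation, cut at about 70% in these data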;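 further: luciferase from a UAS reporter driven by GAL4-VP16 transactivation; 0% = DMSO with VP16-transfected cells and 100% = DMSO with cells lacking VP16; higher means less reporter light so more repression of VP16 activity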
* marks the source's active call; other numbers are inactive results; · = no result given.

SMILES	HIF act	LMP1 NFkB inh	NR2E3 ag-1	TROY signal inh	NR2E3 ag-2	NR2E3 ag conf	VP16 counter
CCCc1cc(=O)[nH]c(SCC(=O)N2CCOCC2)n1	0	-1	2	12	-25	·	·
CC(=O)OC1c2ccccc2C(=O)N1Cc1ccccc1 (stereo not drawn)	0	0	-2	-10	75*	-1	3
CC(C)(C)n1ncc2c(=O)n(CC(=O)c3ccccc3)cnc21	3	-10	0	·	-121	·	·
Cc1nc(Nc2nc3ccccc3o2)nc(C)c1C(=O)Nc1ccc(F)cc1	1	3	5	14	3	·	·
Cc1ccc(S(=O)(=O)NCCC(=O)NCCSc2ccc(Br)cc2)cc1	0	12	1	0	-27	·	·
CC(C)(C)c1ccc(C(=O)N2CCC2(C)C(=O)Nc2cccc(C#N)c2)cc1 (stereo not drawn)	·	·	·	30	52	4	33
CCOC(=O)C1=C(COC(=O)c2cc(S(=O)(=O)N3CCOCC3)ccc2F)NC(=O)NC1C (stereo not drawn)	·	-1	·	-3	-23	·	·
CN(CC(=O)Nc1ccc(Cl)c(C(F)(F)F)c1)C(=O)c1ccc(N2CCOCC2)c([N+](=O)[O-])c1	-1	-1	-1	22	63	63	59
CCN(CC)S(=O)(=O)c1ccc(N2CCN(c3ccccc3OC)CC2)c(N)c1	-1	23	2	-5	105*	93*	74*
Cc1csc2ncnc(NCCc3ccccn3)c12	1	8	3	6	71*	90*	77*
CC1=C/C(=N\NC(=S)Nc2cccnc2)CC(C)(C)C1	-2	9	·	-7	80*	-25	1
Fc1ccc(NC(=S)NNc2ncc(C(F)(F)F)cc2Cl)c(F)c1	0	45*	4	61*	80*	67	57
Cc1cccc(N2CCN(C(=O)CSCc3c(C)noc3C)CC2)c1C	0	10	0	5	68	87*	68
NC(=O)CNCCC(c1ccccc1)c1ccccc1	·	-29	-1	10	2	·	·
CNc1ncnc2c1ncn2[C@H]1CN(Cc2ccc3c(c2)OCO3)C[C@@H](CO)O1	·	·	·	1	-21	·	·
Cc1cc(OCc2cc(C(=O)N3CCN(C)C(=O)[C@@H]3C)no2)cc(C)c1Cl	0	6	-1	22	48	47	20
CCCCCc1ccc(CC(=O)Nn2c(C)nc3ccccc3c2=O)cc1	0	7	0	39	64	76*	70
COc1ccc2c(c1)[nH]c1c(N3CCN(Cc4ccc5c(c4)OCO5)CC3)ncnc12	0	22	2	66*	92*	97*	86*
Cc1nn(C(C)(C)C)c(C)c1/C=N/OC(=O)Nc1ccc(Cl)c(Cl)c1	0	47*	-2	87*	92*	36	96*
N#C/C(=N\Nc1ccc(Cl)c(Cl)c1)C(=O)C1CC1	4	-15	7	27	80*	100*	55
COc1cc(C=NOC(=O)Nc2ccccc2)cc(OC)c1OC	·	-12	·	-29	-21	·	·
Cc1ccc(S(=O)(=O)N2[C@@H](c3ccc(Cl)c(Cl)c3)C(C(=O)O)=C[C@H]2C(C)(C)C)cc1	·	-1	·	23	62	41	34
CN(C)c1ccc(/C=C/c2ccc3c4ccccc4ccc3[n+]2-c2ccccc2)cc1	·	-19	·	72*	101*	99*	90*
Nc1c(S(=O)(=O)c2cccs2)c2nc3ccccc3nc2n1Cc1ccccc1	0	-16	1	41	3	·	·
O=C(CSc1nnc(COc2ccccc2)o1)N1CCCCC1	1	-4	3	1	-28	·	·
SMILES	HIF act	LMP1 NFkB inh	NR2E3 ag-1	TROY signal inh	NR2E3 ag-2	NR2E3 ag conf	VP16 counter
O=C(Nc1cccc(NC(=O)c2cccc(F)c2)n1)c1cccc(F)c1	0	1	2	-36	-52	·	·
Cn1c(N)c(C(=O)COC(=O)COc2cccc(Br)c2)c(=O)n(C)c1=O	·	3	·	-14	-3	·	·
CCCCCC(=O)Nc1ccc(S(=O)(=O)NC2=NCCCCC2)cc1	·	5	-1	-3	-16	·	·
CC1=CC(=O)C2(C)C(C)=C(C)C12C (stereo not drawn)	·	9	·	-17	-10	·	·
CCC(=O)N1CCC1(C)C(=O)Nc1ccc2c(c1)OCO2 (stereo not drawn)	·	·	·	-13	-3	·	·
COc1ccc(S(=O)(=O)N(CC(=O)NCc2ccncc2)c2ccc(C)cc2)cc1OC	1	-2	2	-2	-5	·	·
Cc1ccc(-c2nc(C(Cl)Cl)c3ccccc3n2)cc1	3	-21	0	-59	-47	·	·
CCN(CC)S(=O)(=O)c1ccc(N2CCOCC2)c(NC(=O)c2ccc(N3CCCC3=O)cc2)c1	0	1	2	-16	-19	·	·
COCCN(C(=O)COC(=O)CCOc1cc(C)ccc1C)c1c(N)n(Cc2ccccc2)c(=O)[nH]c1=O	·	3	·	8	-14	·	·
Cc1ccc([C@H]2C(C(=O)O)=CC[C@@H](c3cccc(Cl)c3)N2S(=O)(=O)c2ccc(C)cc2)cc1	·	0	·	21	-9	·	·
Cc1cnc(NC(=O)Cc2ccc(Br)cc2)s1	-1	2	-1	0	60	91*	5
CC(C)C[C@@H](CN1CCC[C@@H]1CN1C(=S)NC[C@@H]1Cc1ccc(O)cc1)N1C[C@H](Cc2ccc(O)cc2)N(CC2CCCCC2)C1=S	·	·	·	18	54	14	19
c1ccc(-c2nnc(-c3ccccn3)c(-c3ccccn3)n2)nc1	0	·	2	3	-3	·	·
Cc1cccc(OCCc2c(C)[nH]c(=S)[nH]c2=O)c1	-1	0	-2	-9	-7	·	·
CCOc1c(Br)cc(CNc2ccc3c(c2)OCCO3)cc1OC	1	19	2	59*	66	18	-5
O=C(/C=C/c1ccc([N+](=O)[O-])cc1)Nc1cccc(C(=O)Nc2ccccc2C(=O)O)c1	-1	-3	2	9	-9	·	·

Assay outcomes: PubChem, several laboratories
